We go through 17 compounds from ChEMBL document CHEMBL1123923, “Steroidal silicon side-chain analogues as potential antifertility agents” (1987).

Test [1] deals with Estrogen receptor (Rattus norvegicus) (UniProt P06211+Q62986).
The species entered for test [2] is Rattus norvegicus. Kind of test: Antifertility activity measured as minimum protective dose for prevention of pregnancy in rats. It is filed as functional. On the set-up: unit not given here. The method in brief: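 Oral dosing in adult cycling female rats selected in the proestrous phase, 10 animals per dose, with treatment starting on the day of proestrus.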

Test [3] is filed under the species Rattus norvegicus. Kind of test: Separation of antifertility from estrogenic activity in rats was measured. The test is classed as functional.

For the compound `CCCCCC[Si](C#C[C@]1(O)CC[C@H]2[C@@H]3CCc4cc(O)ccc4[C@H]3CC[C@@]21C)(CC)CC`, in test [1], the Estrogenic potency came to 5.2. The compound further yielded an Antifertility potency in test [2] of 15. The same compound came in with a Separation in test [3] of 3.
On the same counts, the results for `CC[Si](O)(C#C[C@]1(O)CC[C@H]2[C@@H]3CCc4cc(O)ccc4[C@H]3CC[C@@]21C)CC` are 11, 300 and 27.
The like results for `C=C([C@]1(O)CC[C@H]2[C@@H]3CCc4cc(O)ccc4[C@H]3CC[C@@]21C)[Si](CC)(CC)CC` were, in that order, 0.5, 4 and 8.
On the same counts, the results for `CC[Si](C#C[C@]1(O)CC[C@H]2[C@@H]3CCc4cc(O)ccc4[C@H]3CC[C@@]21C)(CC)c1ccccc1` are 17, 150 and 10.
On to `C[C@]12CC[C@@H]3c4ccc(O)cc4CC[C@H]3[C@@H]1CC[C@@]2(O)C#C[Si](c1ccccc1)(c1ccccc1)c1ccccc1`, for which the Estrogenic potency in test [1] worked out at 0.5. This compound came in with an Antifertility potency in test [2] of 0.
As to `CC[Si](C)(C#C[C@]1(O)CC[C@H]2[C@@H]3CCc4cc(O)ccc4[C@H]3CC[C@@]21C)CC`, in test [1], the Estrogenic potency is 40. In test [2], the Antifertility potency stood at 600. Also, the Separation in test [3] came out at 15.
`CCCC(=O)Oc1ccc2c(c1)CC[C@@H]1[C@@H]2CC[C@@]2(C)[C@H]1CC[C@]2(C#C[Si](CC)(CC)CC)OC(=O)CCC` gave an Estrogenic potency in test [1] of 4. In test [2], this compound had an Antifertility potency of 40.
`CCCC[Si](C#C[C@]1(O)CC[C@H]2[C@@H]3CCc4cc(O)cc(C(C)=O)c4[C@H]3CC[C@@]21C)(CCCC)CCCC` came in with an Estrogenic potency in test [1] of 4. The compound also gave an Antifertility potency in test [2] of 0.
The compound `C#C[C@]1(O)CC[C@H]2[C@@H]3CCc4cc(O)ccc4[C@H]3CC[C@@]21C` [ETHINYL ESTRADIOL] had an Antifertility potency in test [2] of 100.
As for `CC[Si](C#C[C@]1(O)CC[C@H]2[C@@H]3CCc4cc(OC5CCCC5)ccc4[C@H]3CC[C@@]21C)(CC)CC`, the Estrogenic potency in test [1] amounted to 24. Further, in test [2], the Antifertility potency stood at 300.
Regarding `CC[Si](C#C[C@]1(OC(=O)n2ccnc2)CC[C@H]2[C@@H]3CCc4cc(OC)ccc4[C@H]3CC[C@@]21C)(CC)CC`, the Estrogenic potency in test [1] amounted to 3.
`CCCC[Si](C#C[C@]1(O)CC[C@H]2[C@@H]3CCc4cc(O)ccc4[C@H]3CC[C@@]21C)(CCCC)CCCC` registered an Estrogenic potency in test [1] of 2.5. In test [2], the Antifertility potency came out at 0.
The like results for `CCC[Si](C=C[C@]1(O)CC[C@H]2[C@@H]3CCc4cc(O)ccc4[C@H]3CC[C@@]21C)(CCC)CCC` were, in that order, 0.05 and 0.
The like results for `CC[Si](C#C[C@]1(O)CC[C@H]2[C@@H]3CCc4cc(OC(C)=O)ccc4[C@H]3CC[C@@]21C)(CC)CC` were, in that order, 34 and 600.
For the compound `CC[Si](C#C[C@]1(O)CC[C@H]2[C@@H]3CCc4cc(O)ccc4[C@H]3CC[C@@]21C)(C#C[C@]1(O)CC[C@H]2[C@@H]3CCc4cc(O)ccc4[C@H]3CC[C@@]21C)CC`, in test [1], the Estrogenic potency amounted to 8. The compound further registered an Antifertility potency in test [2] of 0.
As for `C[C@]12CC[C@@H]3c4ccc(O)cc4CC[C@H]3[C@@H]1CC[C@@]2(O)/C=C/[Si](C)(C)C`, the Estrogenic potency in test [1] came out at 0.2. The same compound had an Antifertility potency in test [2] of 0.
The like results for `CCCC(=O)Oc1ccc2c(c1)CC[C@@H]1[C@@H]2CC[C@@]2(C)[C@H]1CC[C@@]2(O)C#C[Si](CC)(CC)CC` were, in that order, 35 and 300.
